Results on two compounds are retold here after PMC6889220 (ACS chemical neuroscience, 2019).

pEC50, pKd: −log10 of the molar value. Read-outs that look alike come from different tables or passages of the source. Where only a bound is given, the exact number is not on record here.

Data set [1] deals with Xenopus laevis tadpoles. Put plainly: Hypnotic activity Xenopus laevis tadpole bioassay. The settings on record: for pEC50: Xenopus laevis. The format is in vivo. The gist of the method: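 Albino tadpoles at stages 45–47, 10 per dish, kept at 21–22 °C. They were exposed for 30 min to graded concentrations of test compound, with or without 10 μM atipamezole, in E3 artificial pond water containing <0.01% (v/v) DMSO. Loss of spontaneous movement was scored. Animals were then moved to fresh pond water and watched for toxicity. Each concentration was run in triplicate and reported as mean ± SEM.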

The target in data set [2] is human serum albumin (hSA) (Homo sapiens, UniProt P02768). Put plainly: Isothermal titration calorimetry with human serum albumin. The format is binding. Summed up:
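The calorimeter cell held 20 μM human serum albumin in PBS (150 mM NaCl, 20 mM sodium phosphate, pH 7.4), with ddH2O in the reference cell. The titrant was 0.22 mM test compound, made as a filtered saturated PBS solution with concentration checked by UV absorbance. Injections were spaced 300 s apart at 30 °C. Data were corrected for heats of dilution and fitted to a single set of independent sites. Ka from triplicate runs was averaged.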

The target in data set [3] is T1, human α2A adrenergic receptor (Homo sapiens, UniProt P08913).
T1 sequence (P08913 1-465): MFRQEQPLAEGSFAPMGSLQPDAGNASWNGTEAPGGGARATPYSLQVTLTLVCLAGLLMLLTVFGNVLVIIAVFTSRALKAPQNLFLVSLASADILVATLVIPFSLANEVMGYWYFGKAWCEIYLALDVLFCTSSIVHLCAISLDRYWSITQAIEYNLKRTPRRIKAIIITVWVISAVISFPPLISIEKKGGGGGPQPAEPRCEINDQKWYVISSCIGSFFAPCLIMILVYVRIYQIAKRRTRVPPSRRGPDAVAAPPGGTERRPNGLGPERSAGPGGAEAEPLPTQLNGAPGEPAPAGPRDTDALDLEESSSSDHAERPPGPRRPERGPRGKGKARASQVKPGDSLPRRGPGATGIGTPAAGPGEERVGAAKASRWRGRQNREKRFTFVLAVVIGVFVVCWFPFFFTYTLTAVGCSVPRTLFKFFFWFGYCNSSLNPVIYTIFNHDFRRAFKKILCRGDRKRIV
Put plainly: [35S]GTPγS binding assay. The format is biochemical. The settings on record: 1 μM RX 821002 (selective α2 antagonist). In general terms: GTPγS is a poorly hydrolysed GTP analogue; its binding reports G protein activation.

In data set [4] the target is T2, recombinant human α2A -R (Homo sapiens, UniProt P08913).
T2 sequence (P08913 1-465): T1 sequence (P08913 1-465)
As to the kind of experiment: [3H]clonidine radioligand competitive binding assay. As to conditions: Kd with the Cheng–Prusoff correction, 15 nM [3H]-clonidine.

The subject of data set [5] is albumin. The settings on record: cited from earlier work.
Where [6] appears, read: 0.5 h, read-out: hypnotic EC50 (loss of spontaneous movement).

human serum albumin (hSA), sequence (P02768 25-609): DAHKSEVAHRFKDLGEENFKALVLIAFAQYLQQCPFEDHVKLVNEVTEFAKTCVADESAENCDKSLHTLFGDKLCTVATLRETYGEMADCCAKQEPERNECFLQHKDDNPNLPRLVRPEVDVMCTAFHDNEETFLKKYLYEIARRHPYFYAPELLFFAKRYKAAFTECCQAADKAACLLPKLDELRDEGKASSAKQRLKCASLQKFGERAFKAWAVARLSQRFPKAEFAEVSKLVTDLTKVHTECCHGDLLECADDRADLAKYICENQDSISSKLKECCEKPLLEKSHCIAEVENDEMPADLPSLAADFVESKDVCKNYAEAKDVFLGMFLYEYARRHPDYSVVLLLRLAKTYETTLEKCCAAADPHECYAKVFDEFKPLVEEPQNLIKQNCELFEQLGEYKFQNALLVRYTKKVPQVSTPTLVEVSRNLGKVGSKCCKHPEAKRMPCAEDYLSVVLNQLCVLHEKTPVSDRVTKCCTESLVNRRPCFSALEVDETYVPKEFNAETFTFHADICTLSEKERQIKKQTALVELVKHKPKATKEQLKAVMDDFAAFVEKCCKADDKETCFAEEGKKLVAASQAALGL

As for `CC(c1cccc(C2(C(F)(F)F)N=N2)c1)c1cnc[nH]1` (stereo not drawn) [azi-medetomidine, 5-(1-(3-(3-(trifluoromethyl)-3H-diazirine-3-yl)phenyl)ethyl)-1H-imidazole], the pEC50 (as a rule, −log10 of the EC50, conventionally taken in molar units) in data set [1] (setting [6]) was 5.33. For the same compound, in data set [1] (observed after transfer to fresh pond water), the “toxicity in Xenopus tadpoles” value is listed as “did not display any frank toxicity”. Also, the pKd (usually the Kd on a negative log10 scale, so that one unit is a factor of ten) in data set [2] is 4.54; in data set [4] (with UV exposure (350 nm light, 30 min)), 8.43; in data set [4] (without UV) it was 8.68. For the same compound, the “α2A-R activity in the presence of RX 821,002” value in data set [3] is recorded as “eliminated all α2A -R activity”.
As to `Cc1cccc([C@H](C)c2cnc[nH]2)c1C` [dexmedetomidine, reference compound], the pEC50 was 6.07 in data set [1] (setting [6]) and 6.10 in data set [1] (read-out: behavioral EC50 in Xenopus tadpoles). Also, the “fraction bound to albumin in plasma” value in data set [5] is > 90%.
